An excerpt weighted towards active compounds, which were near 2.1% of everything screened.
miR-122 sensor: miR-122 Renilla sensor signal increase in Huh7, primary screen, miR-122 inhibitor project, cell-based, single point, plate reader; activation (reporter increase), % at 12.5 µM; 340,000 compounds, 0.3% hits; Huh7 miR-122 Renilla luciferase sensor, 48 h; neutral wells = 0, positive control = 100;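 active means mean replicate activation score at least 90 and every replicate individually at or above 90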;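 further: higher luciferase means less miR-122 activity so hits act as miR-122 inhibitors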
CAL PDZ FP-1: untagged CAL PDZ binding inhibitors, primary screen, biochemical, fluorescence polarization, HTS; Golgi-associated PDZ and coiled-coil motif-containing protein (Homo sapiens), Q9HD26; 300,000 compounds, 0.92% hits; purified CAL PDZ, TMR-peptide fluorescence polarization, 1 h; inhibition, % at 24.9 µM; AID 602252, 2012;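 active means mean inhibition of at least 30% with at least half of replicates also reaching 30%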;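 further: 0% = DMSO neutral control and 100% = excess unlabeled competitor peptide PRC23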
SR-BI uptake up: activators of SR-BI mediated DiI-HDL uptake, primary screen, ldlA[mSR-BI] CHO cells, DiI fluorescence; AID 504775, 2011; 3 h; 100 = double the neutral-control signal; 320,000 compounds, 0.096% hits; activation, % at 12.5 µM;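 active means mean replicate activation of at least 60% and every replicate at or above 60%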;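 further: 0% = median plate neutral-control signal and 100% = twice that signal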
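System: CHO ldlA[mSR-BI] cells / Medium: HEPES-buffered (25 mM, pH 7.4) F12 plus 0.5% BSA / Probe or stimulus: labelled HDL, 10 µg/mL / Doses: single compound concentration, delivered by pin transfer / Schedule: 3 h, 37 °C / Measured by: DiI fluorescence, bottom read / Measure: cell-associated DiI fluorescence as measure of HDL uptake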
SR-BI HDL uptake: inhibitors of SR-BI mediated HDL lipid uptake, primary screen, ldlA[mSR-BI] cells, fluorescence, single point; ldlA[mSR-BI] CHO cells, DiI-HDL uptake fluorescence, 3 h; inhibition, % at 12.5 µM; 320,000 compounds, 0.96% hits;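 active means mean replicate inhibition of at least 70% and a set share of replicates each scoring 70 or more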;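 further: 0% = median of neutral control wells and 100% = median of positive control wells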
Target sequence (Q61009 whole entry, looked up): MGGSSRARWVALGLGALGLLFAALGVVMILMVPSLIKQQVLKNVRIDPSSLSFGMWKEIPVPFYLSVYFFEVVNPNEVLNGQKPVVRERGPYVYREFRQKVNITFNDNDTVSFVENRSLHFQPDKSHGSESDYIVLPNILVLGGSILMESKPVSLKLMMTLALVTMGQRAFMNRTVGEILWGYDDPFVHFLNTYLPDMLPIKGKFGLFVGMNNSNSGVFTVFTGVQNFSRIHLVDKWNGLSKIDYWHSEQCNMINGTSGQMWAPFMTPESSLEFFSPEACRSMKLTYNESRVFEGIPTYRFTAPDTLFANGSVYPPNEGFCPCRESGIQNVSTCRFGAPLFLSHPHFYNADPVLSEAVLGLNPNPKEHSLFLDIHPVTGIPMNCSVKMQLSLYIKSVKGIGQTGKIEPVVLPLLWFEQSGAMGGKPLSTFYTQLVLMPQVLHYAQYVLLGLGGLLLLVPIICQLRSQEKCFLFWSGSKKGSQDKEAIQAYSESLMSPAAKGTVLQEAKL
CAL PDZ FP-2: CAL PDZ peptide-binding inhibitors, primary screen, biochemical, fluorescence polarization, Cer-tagged CAL PDZ, HTS; Golgi-associated PDZ and coiled-coil motif-containing protein (Homo sapiens), Q9HD26; purified CAL PDZ, TMR-peptide fluorescence polarization, 1 h; inhibition, % at 20 µM; 330,000 compounds, 0.02% hits; AID 504414, 2011;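 active means highest replicate inhibition of at least 40%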;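 further: plate controls were DMSO neutral control wells for no effect and unlabeled competitor peptide control wells for full effect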
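material = purified tagged CAL PDZ domain construct (CerCALP) | buffer or medium = sodium phosphate/NaCl buffer pH 7.4 with TCEP, IgG, Thesit | reagent = TMR-labelled reporter peptide T*-PRC34 bound in PDZ groove | incubation = 1 h room-temperature incubation prior to read | measured by = fluorescence polarization (mP) | evaluation = percent inhibition from loss of millipolarization | control set = unlabelled peptide and DMSO controls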
ARNT-TACC3 inh: disruptors of ARNT/TACC3 protein interaction, primary screen, biochemical, AlphaScreen, single concentration; Transforming acidic coiled-coil-containing protein 3 (Homo sapiens), Q9Y6A5; AlphaScreen His-ARNT PAS-B/GST-TACC3 binding, luminescence; TACC3 fragment carries E629A point mutation; inhibition, % at 9.99 µM; 390,000 compounds, 0.66% hits; AID 623870, 2012;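 active means mean inhibition of replicates at least 50% and at least half of replicates each reaching 50%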;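 further: 0% = complete ARNT plus TACC3 wells and 100% = ARNT alone without TACC3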
Starred values were filed as active, the others as inactive; . = no result given; [ ] = remark or other dose.

SMILES	miR-122 sensor	CAL PDZ FP-1	SR-BI uptake up	SR-BI HDL uptake	CAL PDZ FP-2	ARNT-TACC3 inh
C[C@H]1CCCCO[C@H](CN(C)S(=O)(=O)c2ccc(Cl)cc2)[C@@H](C)CN([C@@H](C)CO)C(=O)c2cc(NC(=O)c3ccccc3)ccc2O1	-6[16.7 µM]	.	.	.	.	12
O=C(N/N=C/c1cc([N+](=O)[O-])ccc1O)c1cccc2cc[nH]c12	-2	-3	-144	144*	1	9
C[C@@H]1CN([C@H](C)CO)C(=O)Cc2cc(NC(=O)Nc3ccc(F)cc3)ccc2O[C@@H]1CN(C)C	-3[16.7 µM]	.	.	.	.	-4
Cc1ccc(NS(=O)(=O)c2cccc(C(=O)N/N=C/c3c(C)nn(-c4ccccc4)c3N3CCCC3)c2)c(C)c1	.	2	-74	74*	-1	-1
COC(=O)c1sc2ncn(CC(=O)NCCc3ccc(OC)c(OC)c3)c(=O)c2c1C	10	3	-76	76*	-1	.
O=C(c1cc(Cl)ccc1F)N1CCCC(Nc2ccc3c(c2)OCCO3)C1 (stereo not drawn)	-6	37*	-14	14	1	5
COC(=O)C[C@@H]1C[C@@H]2c3cc(NC(=O)c4cccnc4)ccc3O[C@@H]2[C@@H](CO)O1	-4[16.7 µM]	.	.	.	.	-8
CN1C(=O)c2cc(NS(=O)(=O)c3ccc(Cl)cc3)ccc2OC[C@@H]2O[C@@H](CC(=O)N3CCc4ccccc4C3)CC[C@H]21	17[16.7 µM]	.	.	.	.	5
COc1ccc(OC)c(-c2c3cc(O)c(=O)cc-3oc3cc(O)c(O)cc23)c1	.	57*	-91	91*	87*	33
CC(=O)N1[C@@H](CO)[C@@H]2c3ccccc3N(S(=O)(=O)c3cccc(C)c3)C[C@@H]21	25[16.7 µM]	.	.	.	.	1
COc1ccc(N(C(=O)c2ccco2)S(=O)(=O)c2cc(Cl)c(Cl)cc2Cl)cc1	134*	.	10	-10	-2	-3
CCc1ccc(C(=O)Nc2ccc3c(c2)n(C)c(=O)n3C)cc1	7	.	-51	51	-1	-3
C[C@H](CO)N1C[C@H](C)[C@H](CN(C)S(=O)(=O)c2cccs2)OCCCC[C@H](C)Oc2ccc(NC(=O)NC3CCCCC3)cc2C1=O	-9[16.7 µM]	.	.	.	.	9
Cc1ccc2nc(-c3ccc(NC(=O)CCS(=O)(=O)c4ccccc4)cc3)sc2c1	.	0	-43	43	-2	3
COc1cc(OC)c(OC)cc1/C=N/NC(=O)C[n+]1ccccc1	.	-1	44	-44	-1	1
CCN(CC)CCN1C(=O)C(=O)/C(=C(/O)c2c(C)[nH]c(C(=O)OC)c2C)C1c1cccnc1 (stereo not drawn)	-13	44*	4	-4	1	-9
CCC(=O)Nc1ccc2c(c1)OC[C@@H](C)N(CC1CCOCC1)C[C@@H](C)[C@H](OC)CN(C)C2=O	-3[16.7 µM]	.	.	.	.	-9
CC(C)(C)NS(=O)(=O)c1ccc(NC(=S)NC(=O)C2CC2)cc1	196*	-12	3	-3	-8	2
COc1ccc(OC)c(S(=O)(=O)Nc2cc3c4c(c2)CCN4C(=O)CC3)c1	143*	-2	14	-14	-1	0
OCCN1CCN(C(=S)c2ccc(Cl)c(Cl)c2)CC1	0	-1	16	-16	-1	66*
Cc1ccc(NS(=O)(=O)c2cccc3nsnc23)cc1C	114*	-2	5	-5	0	2
O=C(N/N=C/c1cc([N+](=O)[O-])ccc1N1CCCCCC1)c1ccccn1	.	-3	-80	80*	-2	-2
COc1ccccc1Nc1nc(NCCCCO)nc(N2CCCC2)n1	.	-2	-42	42	-1	2
Cn1nnnc1SCCNC(=O)C1CCC(=O)N(Cc2ccccc2F)C1 (stereo not drawn)	-4	-3	72*	-72	-2	0
C[C@H]1CN([C@@H](C)CO)C(=O)c2ccccc2-c2ccccc2CO[C@H]1CN(C)C(=O)Nc1ccnc(N2CCOCC2)c1	.	.	.	.	.	7
SMILES	miR-122 sensor	CAL PDZ FP-1	SR-BI uptake up	SR-BI HDL uptake	CAL PDZ FP-2	ARNT-TACC3 inh
CC(C)C#Cc1cnc2c(c1)C(=O)N([C@@H](C)CO)C[C@H](C)[C@@H](CN(C)C(=O)Nc1ccccc1)O2	-7[16.7 µM]	.	.	.	.	2
C[C@@H]1CN([C@H](C)CO)S(=O)(=O)c2ccc(Br)cc2O[C@@H]1CN(C)Cc1cccnc1	.	.	.	.	.	0
O=C(C[C@@H]1C=C[C@H](NC(=O)Nc2cc(F)ccc2F)[C@H](CO)O1)Nc1ccccc1	.	.	.	.	.	7
COc1cccc(CN(C)C[C@H]2OCc3ccccc3-c3ccccc3C(=O)N([C@H](C)CO)C[C@@H]2C)c1	.	.	.	.	.	3
CO[C@H]1CC[C@H]2CCN(C)C(=O)[C@H](C)[C@@H](OC)CN(C)C(=O)c3cccc(C#N)c3OC[C@H]1O2	.	.	.	.	.	-2
COCC#Cc1ccc2c(c1)O[C@@H](CN(C)S(=O)(=O)c1ccc(C)cc1)[C@H](C)CN([C@H](C)CO)S2(=O)=O	5[16.7 µM]	.	.	.	.	3
CCS(=O)(=O)N1CCCCN2[C@@H](CO)[C@@H](c3ccc(C#CC(C)(C)O)cc3)[C@@H]2C1	4[16.7 µM]	.	.	.	.	-2
Cc1ccc(S(=O)(=O)Nc2ccc(C(=O)Nc3cc(C)on3)cc2)cc1	115*	-4	-4	4	.	2
O=C(NC(Cc1ccccc1)C(=O)O)/C(=C/c1ccccc1)NC(=O)c1ccco1 (stereo not drawn)	4	63*	18	-18	0	.
Cc1ccc(S(=O)(=O)N(C)C[C@H]2Oc3c(NC(=O)C4CC4)cccc3C(=O)N([C@H](C)CO)C[C@@H]2C)cc1	5[16.7 µM]	.	.	.	.	-2
CC(C)c1ccc2c(c1)C1(NN=C(c3ccccc3)S1)C(=O)N2 (stereo not drawn)	0	-1	-106	106*	0	50*
CO[C@@H]1CN(C)C(=O)c2ccc(NC(=O)c3nc4ccccc4s3)cc2OC[C@@H](C)N(Cc2cncnc2)C[C@H]1C	.	.	.	.	.	15
O=C1c2cccc(NCCNCCO)c2C(=O)c2cccc(NCCNCCO)c21	.	-8	0	0	2	47*
C/C(O)=c1/c(=O)nc2cccc3c2=c1c1ccccc1c3=O	.	-4	3	-3	-1	46*

Screening results: PubChem, Broad Institute
